Test results: ChEMBL document CHEMBL4028915, “The Design and Development of a Potent and Selective Novel Diprolyl Derivative That Binds to the N-Domain of Angiotensin-I Converting Enzyme” (J Med Chem, 2018)

Experiments:
Homo sapiens = species: Homo sapiens; experiment: Selectivity ratio of Ki for human testis ACE delta36NJ mutant to Ki for human ACE Ndom389 mutant
Summary of the method: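 Ki for each domain calculated from IC50 values obtained by Z-FHL hydrolysis assay (Ndom389 10 nM, tACE Δ36NJ 5 nM; 30 min room temperature preincubation, 15 min at 40 °C, OPA fluorescence ex 360/em 485 nm, triplicate). Ratio of C-domain Ki to N-domain Ki.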

[1] = Inhibition of human ACE Ndom389 mutant preincubated for 30 mins followed by Z-FHL substrate addition measured after 15 mins by fluorimetric method
Summary of the method: (§1)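 Enzyme diluted from frozen stock to 10 nM (Ndom389, line 1) or 5 nM (tACE Δ36NJ, line 2) in 100 mM potassium phosphate pH 8.3, 300 mM NaCl, 10 μM ZnSO4, 1 mg/ml albumin. Compounds (10-fold series 100 μM–1 nM, then 9-point two-fold series) preincubated with enzyme 1:1, 30 min, room temperature. 1 mM Z-FHL added, 40 °C, 15 min. OPA/NaOH derivatisation, HCl quench. Fluorescence ex 360/em 485 nm, triplicate wells. IC50 from activity curves, converted to Ki.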

[2] = Inhibition of human testis ACE delta36NJ mutant preincubated for 30 mins followed by Z-FHL substrate addition measured after 15 mins by fluorimetric method; summary of the method: as §1

SMILES | Ratio Ki (Homo sapiens) | Ki [1] | Ki [2]
C[C@H](N[C@H](C(=O)O)[C@@H]1CCCN1C(=O)c1ccc(C(=O)O)cc1)C(=O)N1CCC[C@H]1C(=O)O | 0.14 | 0.0169 µM | 0.00229 µM
C[C@H](N[C@H](C(=O)O)[C@@H]1CCCN1C(=O)[C@@H](N)Cc1ccccc1)C(=O)N1CCC[C@H]1C(=O)O | 2.39 | 0.0703 µM | 0.168 µM
C[C@H](N[C@H](C(=O)O)[C@@H]1CCCN1C(=O)CN)C(=O)N1CCC[C@H]1C(=O)O | 0.16 | 0.279 µM | 0.0444 µM

Compounds with a lower Ki [1], results first:

Ratio Ki (Homo sapiens) | Ki [1] | Ki [2] | SMILES
0.07 | 0.00337 µM | 0.00022 µM | C[C@H](N[C@H](C(=O)O)[C@@H]1CCCN1C(=O)c1ccc(N)cc1)C(=O)N1CCC[C@H]1C(=O)O
83.9 | 0.0115 µM | 0.961 µM | C[C@H](N[C@H](C(=O)O)[C@@H]1CCCN1C(=O)[C@@H](N)CC(=O)O)C(=O)N1CCC[C@H]1C(=O)O
1.81 | 0.00963 µM | 0.0174 µM | C[C@H](N[C@H](C(=O)O)[C@@H]1CCCN1C(=O)[C@@H](N)CCC(=O)O)C(=O)N1CCC[C@H]1C(=O)O
0.07 | 0.00445 µM | 0.00031 µM | C[C@H](N[C@H](C(=O)O)[C@@H]1CCCN1C(=O)c1ccccc1)C(=O)N1CCC[C@H]1C(=O)O
